Here are results for 18 compounds from ChEMBL document CHEMBL1147895, “Novel synthetic approach to N-aryl-4-(3-pyridyl)thiazol-2-amine and analogues using HMCM-41 as catalyst, and their biological evaluation as human platelet aggregation inhibitors” (Eur J Med Chem, 2007).

This test concerns Platelet. Kind of test: Inhibition of ADP-induced human platelet aggregation. Format: functional, cell-based. The method, boiled down:
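Human PRP from fasted, medication-free healthy male volunteers: citrated blood (0.38% final) spun at 800 rpm for 10 min; PPP from a 2500 rpm, 10 min spin. Compounds in DMSO (0.01% final) preincubated 2 min at 37 °C before ADP activation. Born turbidimetry; maximum curve height read, % inhibition versus vehicle; IC50 from linear regression of % inhibition against concentration.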

In turn, `CN(c1nc(-c2ccc(C(=N)N)cc2)cs1)C1CCN(CC(=O)O)CC1` came in with an IC50 of 160 nM.

Consider `c1cncc(-c2csc(Nc3cccc4ccccc34)n2)c1`, for which the midpoint of inhibition, the IC50, lay at 2890 nM.

Turning to `N=C(N)c1ccc(-c2csc(N(Cc3ccccc3)C3CCN(CC(=O)O)CC3)n2)cc1`, the IC50 stood at 230 nM.

Compound `CCc1ccccc1Nc1nc(-c2cccnc2)cs1` gave a half-maximal inhibitory concentration (IC50) of 1350 nM.

`Fc1ccccc1Nc1nc(-c2cccnc2)cs1`: the 50% inhibitory concentration (IC50) is 484 nM.

The compound `CCc1cccc(CC)c1Nc1nc(-c2cccnc2)cs1` came in with an IC50 of 2190 nM.

Consider `N=C(N)c1ccc(-c2csc(N(CCC(=O)O)C3CCN(CC(=O)O)CC3)n2)cc1`, for which the concentration for half-maximal inhibition (IC50) worked out at 46 nM.

`Cc1ccc(Nc2nc(-c3cccnc3)cs2)cc1` yielded an IC50 of 2000 nM.

`N=C(N)c1ccc(-c2csc(NC3CCN(C(C(=O)O)c4ccccc4)CC3)n2)cc1` (stereo not drawn) registered a half-maximal inhibitory concentration (IC50) of 65 nM.

Consider `N=C(N)c1ccc(-c2csc(N(CC(=O)O)C3CCN(CC(=O)O)CC3)n2)cc1`, for which the IC50 turned out to be 170 nM.

`Nc1nc(-c2cccnc2)c[s+]1[O-]` (stereo not drawn): the half-inhibitory concentration (IC50) is 1410 nM.

Regarding `N=C(N)c1ccc(-c2csc(NC3CCN(C(C(=O)O)c4ccccc4Cl)CC3)n2)cc1` (stereo not drawn), the half-inhibitory concentration (IC50) is 6000 nM.

Compound `CC(C)(C(=O)O)N1CCC(Nc2nc(-c3ccc(C(=N)N)cc3)cs2)CC1` registered an IC50 of over 10000 nM.

`CC(C(=O)O)N1CCC(Nc2nc(-c3ccc(C(=N)N)cc3)cs2)CC1` (stereo not drawn): the half-inhibitory concentration (IC50) was determined as 250 nM.

In turn, `N=C(N)c1ccc(-c2csc(NC3CCN(CC(=O)O)CC3)n2)cc1` registered an IC50 of 42 nM.

On to `N=C(N)c1ccc(-c2csc(NC3CCN(CCC(=O)O)CC3)n2)cc1`, for which inhibition was half-maximal at 1800 nM (IC50).

`N=C(N)c1ccc(-c2csc(NC3CCN(C(CC(=O)O)C(=O)O)CC3)n2)cc1` (stereo not drawn): the IC50 is 85 nM.

The compound `N=C(N)c1ccc(-c2csc(N(CCCC(=O)O)C3CCN(CC(=O)O)CC3)n2)cc1` came in with an IC50 of 96 nM.

For orientation: IC50 means the concentration at which inhibition is half-maximal.
